Most compounds without a hit are left out; they make up all but 3.5% or so of the library.
MrgX1 antagonist: blocks BAM8-22 activation of human MrgX1 receptor; Q96LB2; MRGX1-HEK293 calcium flux, Fluo-4, BAM8-22 antagonism; active compounds read low; B-score at 10 µM; hit rate 1.3% among 310,000;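 active means calcium-response B-score plate-corrected more than 3 library SD below zero, starting fluorescence within 5 deviations, no agonist response on first addition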;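 further: peak minus trough fluorescence over baseline after final BAM8-22 challenge near maximal dose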
Target sequence (Q96LB2 whole entry, looked up): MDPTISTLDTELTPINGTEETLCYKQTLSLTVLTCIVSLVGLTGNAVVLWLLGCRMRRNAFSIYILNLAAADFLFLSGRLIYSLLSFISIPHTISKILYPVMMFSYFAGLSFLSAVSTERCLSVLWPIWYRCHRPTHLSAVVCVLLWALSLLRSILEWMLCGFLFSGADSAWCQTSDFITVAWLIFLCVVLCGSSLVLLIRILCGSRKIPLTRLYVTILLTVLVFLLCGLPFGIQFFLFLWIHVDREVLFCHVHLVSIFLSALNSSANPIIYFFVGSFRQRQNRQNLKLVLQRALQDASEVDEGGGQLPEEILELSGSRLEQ
RGS4 block: inhibitors of human RGS4 | P49798 | HEK293 M3R/RGS4 inducible, Fluo-4 calcium flux; active compounds read high; triggered by carbachol at its EC20 | B-score at 10 µM | hit rate 0.45% among 310,000;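 active means B-score, a plate-corrected calcium signal, over three deviations above library mean, with baseline fluorescence within five deviations of library mean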;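 further: RGS4 expression induced by doxycycline in cells with stable M3 receptor; B-score is computed from the integrated fluorescence ratio over baseline after carbachol; higher B-score means a larger calcium signal and so more RGS4 inhibition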
Target sequence (P49798 whole entry, looked up): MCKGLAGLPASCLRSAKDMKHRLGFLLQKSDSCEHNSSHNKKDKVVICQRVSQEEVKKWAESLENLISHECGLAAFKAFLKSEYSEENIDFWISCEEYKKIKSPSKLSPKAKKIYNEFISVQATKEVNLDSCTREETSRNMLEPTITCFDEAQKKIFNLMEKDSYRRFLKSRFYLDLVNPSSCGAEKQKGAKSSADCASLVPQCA
RGS4 pot: potentiators or activators of RGS4. HEK293 M3R/inducible RGS4, carbachol calcium flux Fluo4; active compounds read low. B-score at 10 µM. hit rate 0.92% among 310,000. AID 463111;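 active means B-score of the integrated calcium signal more than 4 SD below the library mean, with starting fluorescence not abnormally high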;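 further: negative B-score means reduced calcium response which marks RGS4 activation or potentiation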
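test system = HEK293 cells with stable M3R and inducible RGS4 | schedule = recording 10 s baseline at 1 Hz, 100 s post-agonist | technique = Fluo4-AM (2 µM) calcium-flux fluorescence, kinetic read | measure = Agonist-evoked peak-minus-minimum fluorescence over baseline, integrated ratio, B score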
MrgX1 ag: human MrgX1 receptor agonism, primary screen; MrgX1-HEK293 cells, Fluo-4 calcium fluorescence, agonist mode; active compounds read high; B-score at 10 µM; AID 588627; hit rate 0.44% among 310,000;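 active means calcium response B-score plate-corrected fluorescence ratio at least 3 library SD, with starting fluorescence B-score inside 5 SD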
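times = overnight plating, then 30 min 37 °C plus 30 min room-temperature dye loading | assay system = stable human MrgX1 HEK293 cell line | input = fifteen thousand cells per well | signal = kinetic calcium dye fluorescence, Fluo-4 NW | dosing = compound delivered in addition one of three | read-out = B-scored fluorescence response ratio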
MrgX1 PAM: allosterically activates human MrgX1 receptor signaling; MrgX1-HEK293, Fluo-4 calcium flux, FDSS; active compounds read high; B-score at 10 µM; AID 588675; hit rate 0.63% among 310,000; Q96LB2;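 active means plate-corrected calcium response at least 3 library SD above typical, normal starting fluorescence, not activating the receptor alone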;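 further: compound read alongside a low EC10 to EC30 dose of BAM8-22 agonist; peak minus trough fluorescence over baseline measured at the second addition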
MrgX1 ant reconf: reconfirmed antagonist of human MrgX1 receptor signaling | AID 602420 | remaining BAM8-22 calcium response % of control (active compounds read low), % at 10 µM | MrgX1-HEK293, BAM8-22 calcium flux, Fluo-4; active compounds read low | shares compounds with MrgX1 antagonist | hit rate 19% among 2,300;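 active means remaining agonist calcium response no higher than 100% minus 3 SD of agonist-only control wells, with starting fluorescence near control levels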;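 further: agonist BAM8-22 given at a near maximal EC90 to ECmax level; peak minus minimum fluorescence divided by baseline after agonist addition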
HEK293 Ca flux: counter-screen for MrgX1 antagonists: effect in parental HEK293 cells; fluorescence ratio F(max-min)/F0 at 10 µM; shares compounds with MrgX1 antagonist; Fluo-4 calcium fluorescence, FDSS; hit rate 2% among 4,000; AID 624111;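 active means duplicate-averaged calcium fluorescence ratio at least three times the standard deviation of buffer wells, a nonspecific response in parental cells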
HEK293 Ca counter: counter-screen for MrgX1 allosteric activators: effect in parental HEK293 cells | shares compounds with MrgX1 antagonist | parental HEK293 calcium flux, Fluo-4 fluorescence ratio; active compounds read high | fluorescence ratio F(max-min)/F0 at 10 µM | hit rate 0.4% among 4,000 | AID 624114;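 active means calcium fluorescence ratio, averaged over duplicates, at least 3 SD of the buffer-well ratio, meaning a nonspecific response in receptor-free cells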;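 further: untransfected parental HEK293 lacking MrgX1 used as counterscreen for MrgX1 allosteric activators; fluorescence change taken during the second addition on a kinetic imager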
HEK293 Ca cntr2: MrgX1 activator counter-screen hit in parental HEK293 cells. shares compounds with MrgX1 antagonist. Fluo-4 calcium fluorescence (FDSS); active compounds read high. fluorescence ratio F(max-min)/F0 at 10 µM. hit rate 8.7% among 4,000. AID 624115;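 active means calcium fluorescence ratio at least three times the spread of buffer wells, meaning a non-specific response in parental cells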
The depositor's hits bear a star; i = inactive; . = no result shown.

SMILES	MrgX1 antagonist	RGS4 block	RGS4 pot	MrgX1 ag	MrgX1 PAM	MrgX1 ant reconf	HEK293 Ca flux	HEK293 Ca counter	HEK293 Ca cntr2
CCOc1ccc(NC(=O)CN2C(=O)NC(C)(c3ccc(OC(F)F)cc3)C2=O)cc1 (stereo not drawn)	i	i	i	i	i	.	.	.	.
COc1ncnc2sc(-c3ccccc3)cc12	i	i	i	i	i	.	.	.	.
O=C(CSc1nnc2ccc(-c3ccccn3)nn12)NCCc1ccccc1	-13*	i	i	i	i	84%*	i	i	i
Cc1cccc(C)c1NC(=S)N(CCCN1CCOCC1)Cc1cccnc1	-4.9*	i	i	i	i	i	i	i	i
COc1ccc(-n2nnnc2S(=O)(=O)CC(=O)N2CCCCC2)cc1	i	.	.	i	i	.	.	.	.
CCCc1cc(=O)[nH]c(SCCN2C(=O)c3ccccc3C2=O)n1	-5.3*	i	i	i	i	i	i	i	i
Cn1cccc1/C=C1\SC(=Nc2ccccc2)NC1=O	i	i	i	i	i	.	.	.	.
O=C(Oc1ccc(-c2nnco2)cc1)N1CCOCC1	-5*	i	i	i	i	i	i	i	i
CC(=O)Nc1ccc(CN2CCCCCCC2)cc1	i	i	i	i	i	.	.	.	.
COc1ccc(CCNc2ncnc3c2oc2ccccc23)cc1OC	-4.6*	i	i	i	i	43%*	i	i	i
CC(Sc1ccccc1)C(=O)NN=C1CCCCCCC1 (stereo not drawn)	i	i	i	i	i	.	.	.	.
C#CC[N+]1(CC#Cc2cccc(C)c2)CCCCC1	i	i	i	i	i	.	.	.	.
Cc1ccc(CN2C(=O)C3CCCN3c3ccc(C#N)cc32)cc1 (stereo not drawn)	i	i	i	i	i	.	.	.	.
Cc1cc(C)n(-c2nc3ccccc3nc2Nc2ccc(CC(=O)O)cc2)n1	-7.6*	i	i	i	i	i	i	i	i
COC(=O)[C@@H](NC(=O)c1ccc2c(c1)S(=O)(=O)c1ccccc1C2=O)C(C)C	-4.7*	i	i	i	i	i	i	i	i
NC(=O)C1(C(N)=O)OC1c1ccc(Cl)c(Cl)c1 (stereo not drawn)	i	i	i	i	i	.	.	.	.
COc1cccc(NC(=O)/C=C/c2ccco2)c1	i	i	i	i	i	.	.	.	.
Cc1ccc(C2C(C(=O)c3cccs3)=C(O)C(=O)N2c2nnc(C)s2)cc1 (stereo not drawn)	i	i	i	i	i	.	.	.	.
Cc1noc(C)c1CSCC(=O)Nc1ccccc1N1CCCCC1	i	i	i	i	i	.	.	.	.
CN1CCN(C(=S)Nc2cccc(Cl)c2)CC1	-4.9*	i	i	i	i	i	i	i	i
Cc1[nH]ccc(=O)c1OCc1c(Cl)cccc1Cl	-6.7*	i	i	i	i	i	i	i	i
CN(C)C1=NC[C@H](Cc2ccccc2)N1CCCC1CCCC1	-5.6*	.	.	i	i	i	i	i	i
COc1ccccc1NC(=O)COc1cc(C)nc(C(C)C)n1	-5.4*	i	i	i	i	i	i	i	i
CCOC(=O)c1c(C)[nH]c(C(=O)N2CCCC(C(=O)c3cccc(OC)c3)C2)c1C (stereo not drawn)	i	i	i	i	i	.	.	.	.
Cc1cccc(C)c1NC(=O)CSc1ncnc2nc[nH]c12	-4.7*	i	i	i	i	i	i	i	i
SMILES	MrgX1 antagonist	RGS4 block	RGS4 pot	MrgX1 ag	MrgX1 PAM	MrgX1 ant reconf	HEK293 Ca flux	HEK293 Ca counter	HEK293 Ca cntr2
O=C(c1ccco1)N1CCN(C(=O)C2Cc3ccccc3CN2S(=O)(=O)c2ccc(F)cc2)CC1 (stereo not drawn)	i	i	i	i	i	.	.	.	.
CCCCc1ccc(NC(=O)CSc2nc3ncccc3[nH]2)cc1	-5.7*	i	i	i	i	i	i	i	i
CCn1c2ccccc2c2cc(CN3CCN(S(=O)(=O)CC)CC3)ccc21	i	i	i	i	i	.	.	.	.
N#Cc1c(C(F)(F)F)cc(-c2ccco2)nc1SCc1ccccn1	-4.7*	i	i	i	i	i	i	i	i
CCOC(=O)c1c(CC(C)C)csc1N	i	i	i	i	i	.	.	.	.
Cc1nc(CC(=O)Nc2nccs2)cs1	i	i	i	i	i	.	.	.	.
Cc1ccc(C(=O)Nc2nc3ccccc3n3nnnc23)cc1	-11*	i	i	i	i	84%*	i	i	i
CC(O)[C@H]1CNC(=O)C(=O)N1CCC12CC3CC(CC(C3)C1)C2 (stereo partly drawn)	i	i	i	i	i	.	.	.	.
COC(=O)c1cc2ccsc2n1Cc1nc(-c2ccc(Cl)cc2)oc1C	i	i	i	i	i	.	.	.	.
COc1ccc2cc(CCNC(=O)c3ccc(S(=O)(=O)N4CCCC4)cc3)c(=O)[nH]c2c1	i	i	i	i	i	.	.	.	.
Cc1ccc(NC(=O)c2ccccc2N(C)S(=O)(=O)c2ccccc2)c(C)c1	i	i	i	i	i	.	.	.	.
Cc1ccnc(N2CCC(C(=O)Nc3cccc(C(F)(F)F)c3)CC2)n1	-4.8*	i	i	i	i	i	i	i	i
CN1CCN(C2=Nc3cc(F)ccc3Cc3ccccc32)CC1	i	i	i	i	i	.	.	.	.
Brc1ccc(OCCCCN2CCCCC2)cc1	i	i	i	i	i	.	.	.	.
CNc1nc(NC#N)nc(SC)n1	i	i	i	i	i	.	.	.	.

Screening results: PubChem, Johns Hopkins Ion Channel Center
